According to ChEMBL document CHEMBL1764963, “In vitro and QSAR studies of cucurbitacins on HepG2 and HSC-T6 liver cell lines” (Bioorg Med Chem, 2011):
Active and inactive are the calls of the source. The calls are words filed in the database; no cut-off is given here.

Experiments:
[1] = Antioxidant activity assessed as inhibition of free radical production at 0.58 mM within 6 mins by ABTS+ decolorization assay; assay type: functional
[2] = Antiproliferative activity against serum-stimulated rat HSC-T6 cells after 24 hrs by MTT assay; assay type: functional, cell-based; details: HSC-T6, 24 h
[3] = system: HepG2; test: Hepatoprotective activity in human HepG2 cells assessed as protection against cell damage after 24 hrs by MTT assay; assay type: functional
[4] = system: HepG2; test: Ratio of IC50 to EC50 for hepatoprotective activity in human HepG2 cells; assay type: functional
[5] = Ratio of IC50 to EC50 for antiproliferative activity in rat HSC-T6 cells; assay type: functional
[6] = system: HepG2; test: Hepatoprotective activity in human HepG2 cells assessed as inhibition of CCl4-induced toxicity after 24 hrs by MTT assay; assay type: functional, cell-based; design: Activity: scale not given: the % may be the effect or the level left; details: for EC50: Homo sapiens, HepG2, 24 h
[7] = Cytotoxicity against rat HSC-T6 cell after 24 hrs by MTT assay; assay type: cell-based; details: for IC50: Rattus norvegicus, HSC-T6, 24 h
[8] = system: HepG2; test: (§1) Cytotoxicity against human HepG2 cells after 24 hrs assessed as inhibition of cell viability by MTT assay; assay type: cell-based; details: for IC50: Homo sapiens, HepG2, 24 h
[9] = system: HeLa; test: Cytotoxicity against human HeLa cells after 24 hrs by MTT assay; assay type: functional, cell-based
[10] = system: Radical scavenging activity; test: Antioxidant activity assessed as DPPH radical scavenging activity at 64 uM after 10 mins; assay type: functional
[11] = system: HepG2; test: Ratio of IC50 for human HepG2 cells to IC50 for human HeLa cells
Summary of the method: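 Both lines (HepG2 grown 10 days, HeLa 7 days, in EMEM/10% FBS) seeded 24 h in 2% FBS at 30,000 and 15,000 cells/ml. Five-fold serial dilutions over 5 wells for 24 h. Viability by MTT at 570 nm versus cell-free and untreated controls. IC50 derived from log IC50. Ratio taken of the two IC50 values.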

[12] = Inhibition of hyaluronidase activity at 71.68 mM
[13] = as §1; assay type: cell-based; details: human, HepG2 cells; read-out: INH
[14] = system: HSC-T6; test: Cytotoxicity against rat HSC-T6 cell up to 300 uM after 24 hrs by MTT assay; assay type: functional, cell-based
Summary of the method: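 HSC-T6 rat stellate cells grown 4-5 days in EMEM/10% FBS, then seeded 24 h at 100,000 cells/ml in 2% FBS. Medium replaced with compound in fresh 10% FBS medium, two-fold dilutions across seven wells, for 24 h. Viability by MTT (570 nm) relative to cell-free and untreated controls. Three experiments, ≥3 replicates each.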

[15] = system: HepG2; test: Hepatoprotective activity in human HepG2 cells assessed as inhibition of CCl4-induced toxicity at 100 uM after 24 hrs by MTT assay; assay type: functional, cell-based
Summary of the method: (§2)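 HepG2 cells grown 10 days in EMEM with 10% FBS, then seeded 24 h at 30,000 cells/ml in 2% FBS. Test agent added together with CCl4 (4.5 x 10^-3 M) for 24 h. Silybin was tested at 1–200 uM. Cucurbitacins were tested at 0.5 and […] their IC50, then at 0.13 and 0.06. MTT read at 570 nm. % protection calculated against CCl4-only and media-only controls. Three experiments, ≥3 replicates each.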

[16] = system: HepG2; test: Hepatoprotective activity in human HepG2 cells assessed as inhibition of CCl4-induced toxicity at 12.5% IC50 after 24 hrs by MTT assay; assay type: functional, cell-based; summary of the method: as §2
[17] = system: HepG2; test: Hepatoprotective activity in human HepG2 cells assessed as inhibition of CCl4-induced toxicity at 6.25% IC50 after 24 hrs by MTT assay; assay type: functional, cell-based; summary of the method: as §2

SMILES | EC50 [2] [µM] | Activity [3] [%] | Ratio IC50/EC50 [4] | Ratio IC50/EC50 [5] | EC50 [6] [µM] | IC50 [7] [µM] | IC50 [8] [µM] | IC50 [9] [µM] | further results
Cc1c(C)c2c(c(C)c1O)CCC(C)(C(=O)O)O2 (configuration not stated) |  |  |  |  |  |  |  |  | inhibition [1]: 50%
CC(C)(O)/C=C/C(=O)[C@](C)(O)[C@H]1[C@H](O)C[C@@]2(C)[C@@H]3CC=C4[C@@H](C=C(O)C(=O)C4(C)C)[C@]3(C)C(=O)C[C@]12C [CUCURBITACIN I] | 0.02 | 40 | 5 | 150 | 3.16 | 3.6 | 15.8 |  | inhibition (INH) [6]: 74%
CC(=O)OC(C)(C)/C=C/C(=O)[C@](C)(O)[C@H]1[C@H](O)C[C@@]2(C)[C@@H]3CC=C4[C@@H](C=C(O)C(=O)C4(C)C)[C@]3(C)C(=O)C[C@]12C [CUCURBITACIN E] | 0.04 | 40 |  |  | 3.2 |  | 15.2 | 0.1 | inhibition (INH) [6]: 74%
CC(C)OC1=C[C@@H]2C(=CC[C@@H]3[C@@]2(C)C(=O)C[C@]2(C)[C@@H]([C@@](C)(O)C(=O)/C=C/C(C)(C)O)[C@H](O)C[C@@]32C)C(C)(C)C1=O | 0.25 | 40 |  | 10 |  | 2.53 | 7.33 |  | Activity [6]: <50%
CC(C)(O)/C=C/C(=O)[C@](C)(O)[C@H]1[C@H](O)C[C@@]2(C)[C@@H]3CC=C4[C@@H](CC(=O)[C@@H](O)C4(C)C)[C@]3(C)C(=O)C[C@]12C | 0.06 | 40 | 6 | 137 | 13.8 | 8.7 | 80.3 |  | inhibition (INH) [6]: 74%
COC1=C[C@@H]2C(=CC[C@@H]3[C@@]2(C)C(=O)C[C@]2(C)[C@@H]([C@@](C)(O)C(=O)CCC(C)(C)O)[C@H](O)C[C@@]32C)C(C)(C)C1=O | 0.18 | 40 |  |  | 5 | 6.7 |  |  | inhibition (INH) [6]: 74%
CCOC1=C[C@@H]2C(=CC[C@@H]3[C@@]2(C)C(=O)C[C@]2(C)[C@@H]([C@@](C)(O)C(=O)/C=C/C(C)(C)O)[C@H](O)C[C@@]32C)C(C)(C)C1=O | 0.34 | 40 |  |  |  | 3.53 |  |  | Activity [6]: <50%
O=C1O[C@H]([C@@H](O)CO)C(O)=C1O |  |  |  |  |  |  |  |  | inhibition [10]: 50%
CC(=O)OC(C)(C)/C=C/C(=O)[C@](C)(O)[C@H]1[C@H](O)C[C@@]2(C)[C@@H]3CC=C4[C@@H](C=C(OC(C)C)C(=O)C4(C)C)[C@]3(C)C(=O)C[C@]12C | 0.32 | 40 |  | 8 |  | 2.5 | 4.27 |  | 
COC1=C[C@@H]2C(=CC[C@@H]3[C@@]2(C)C(=O)C[C@]2(C)[C@@H]([C@@](C)(O)C(=O)/C=C/C(C)(C)OC(C)=O)[C@H](OC(C)=O)C[C@@]32C)C(C)(C)C1=O | 0.91 | 40 | 5 | 13 | 5.2 | 11.5 | 26 | 3.2 | Ratio IC50 [11]: 8
COC1=C[C@@H]2C(=CC[C@@H]3[C@@]2(C)C(=O)C[C@]2(C)[C@@H]([C@@](C)(O)C(=O)/C=C/C(C)(C)O)[C@H](O)C[C@@]32C)C(C)(C)C1=O | 0.11 | 40 | 3 | 60 | 5.25 | 6.37 | 15 |  | inhibition (INH) [6]: 74%
CCCCC1C(=O)N(c2ccccc2)N(c2ccccc2)C1=O |  |  |  |  |  |  |  |  | inhibition [12]: 50%
CCOC1=C[C@@H]2C(=CC[C@@H]3[C@@]2(C)C(=O)C[C@]2(C)[C@@H]([C@@](C)(O)C(=O)/C=C/C(C)(C)OC(C)=O)[C@H](O)C[C@@]32C)C(C)(C)C1=O | 0.27 | 40 |  | 13 |  | 3.5 | 5.1 | 1.1 | Ratio IC50 [11]: 5; Activity [6]: <50%
CC(=O)OC(C)(C)/C=C/C(=O)[C@](C)(O)[C@H]1[C@H](O)C[C@@]2(C)[C@@H]3CC=C4[C@@H](C=C(O[C@@H]5O[C@H](CO)[C@@H](O)[C@H](O)[C@H]5O)C(=O)C4(C)C)[C@]3(C)C(=O)C[C@]12C | 3.28 | 40 | 5 | 31 | 45.3 | 102 | 227 | 37 | Ratio IC50 [11]: 6
ClC(Cl)(Cl)Cl [CARBON TETRACHLORIDE] |  |  |  |  |  |  |  |  | cytotoxicity at 24 h [13]: 50%
CC(C)(O)/C=C/C(=O)[C@](C)(O)[C@H]1[C@H](O)C[C@@]2(C)[C@@H]3CC=C4[C@@H](C[C@H](O)C(=O)C4(C)C)[C@]3(C)C(=O)C[C@]12C [CUCURBITACIN D] | 0.07 | 40 | 9 | 379 | 9 | 26 | 77.3 | 0.7 | Ratio IC50 [11]: 107; inhibition (INH) [6]: 74%
COc1cc(C2Oc3cc([C@H]4Oc5cc(O)cc(O)c5C(=O)[C@@H]4O)ccc3OC2CO)ccc1O (some centres not stated) [SILIBININ] | 18.8 | 40 |  |  | 45 |  |  |  | Activity [14]: Not toxic; Activity ([7]; rat, hsc-t6, 24 h): Non-toxic; Activity ([8]; human, hepg2, 24 h): Non-toxic; inhibition [15]: Active
CC(=O)OC(C)(C)/C=C/C(=O)[C@](C)(O)[C@H]1[C@H](O)C[C@@]2(C)[C@@H]3CC=C4[C@H](C[C@H](O)C(=O)C4(C)C)[C@]3(C)C(=O)C[C@]12C [CUCURBITACIN B] | 0.02 | 40 | 3 | 205 | 10.5 | 4.42 | 27.7 | 0.8 | Ratio IC50 [11]: 37
COC1=C[C@@H]2C(=CC[C@@H]3[C@@]2(C)C(=O)C[C@]2(C)[C@@H]([C@@](C)(O)C(=O)/C=C/C(C)(C)OC(C)=O)[C@H](O)C[C@@]32C)C(C)(C)C1=O | 0.08 | 40 | 5 | 35 | 2.4 | 2.83 | 12 |  | 
CCCOC1=C[C@@H]2C(=CC[C@@H]3[C@@]2(C)C(=O)C[C@]2(C)[C@@H]([C@@](C)(O)C(=O)/C=C/C(C)(C)OC(C)=O)[C@H](O)C[C@@]32C)C(C)(C)C1=O | 0.34 | 40 |  |  |  | 2.75 |  | 1.4 | inhibition [16]: inactive; inhibition [17]: inactive
CCCOC1=C[C@@H]2C(=CC[C@@H]3[C@@]2(C)C(=O)C[C@]2(C)[C@@H]([C@@](C)(O)C(=O)/C=C/C(C)(C)O)[C@H](O)C[C@@]32C)C(C)(C)C1=O | 0.33 | 40 |  | 8 |  | 2.47 | 5 |  | Activity [6]: <50%
CC(C)(O)/C=C/C(=O)[C@](C)(O)[C@H]1[C@H](O)C[C@@]2(C)[C@@H]3CC=C4[C@@H](C=C(O[C@@H]5O[C@H](CO)[C@@H](O)[C@H](O)[C@H]5O)C(=O)C4(C)C)[C@]3(C)C(=O)C[C@]12C | 4.15 | 40 | 2 | 62 | 195 | 256 | 390 |  | 
